Screening data from PubChem BioAssay.
Compounds with a hit are over-represented: about 2.5% of the library has one in this group of screens.
Arrestin-AP2 inh – human beta-arrestin and AP2 interaction inhibition; FITC-arrestin peptide / GST-AP2 beads, flow cytometry; AP2 beta2 appendage carries R879A mutation; inhibition, % at 10 µM; 0.31% of 340,000 active;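 active means inhibition above a set limit, near 3 SD of compounds lacking own fluorescence, cut at about 54% in these data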;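 further: plate controls were DMSO wells for no effect and 5 µM unlabelled arrestin peptide for full effect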
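Material – GST-tagged AP2 beta2-adaptin appendage (R879A) on 4 µm glutathione beads · Probe or stimulus – fluorescein-tagged arrestin peptide at 50 nM final · Timing – 12 min plus 1 h, RT · Detection – bead flow cytometry, FITC channel · Read-out basis – inhibition as reduced fluorescein signal on beads, percent · Medium – PBS plus Tween 20 (0.05%) and BSA (0.1%)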
Rin1-Abl PPI inh – human Rin1-Abl interaction inhibition; 0.4% of 360,000 active; TR-FRET Rin1/Abl binding, biochemical; inhibition, % at 7.35 µM; in the data active means inhibition above about 5%, passing the limit was not always enough
ABHD5 PLIN5 PPI – inhibitors of human ABHD5-perilipin-5 interaction | inhibition, % at 4 µM | 0.78% of 360,000 active | Split G. princeps luciferase complementation, luminescence, 4 h | AID 602281;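 active means inhibition above the mean inhibition across every tested compound plus 3 SD, cut at about 22% in these data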;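 further: 0% = DMSO only wells and the 100% control is not disclosed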
MBD2 inh – blocks human MBD2 binding to methylated DNA; Q9UBB5; TR-FRET, MBD2 binding to methylated oligonucleotide; inhibition, % at 4.4 µM; 0.31% of 370,000 active; AID 686964; in the data active means inhibition above about 13%
Target sequence (Q9UBB5 whole entry, looked up): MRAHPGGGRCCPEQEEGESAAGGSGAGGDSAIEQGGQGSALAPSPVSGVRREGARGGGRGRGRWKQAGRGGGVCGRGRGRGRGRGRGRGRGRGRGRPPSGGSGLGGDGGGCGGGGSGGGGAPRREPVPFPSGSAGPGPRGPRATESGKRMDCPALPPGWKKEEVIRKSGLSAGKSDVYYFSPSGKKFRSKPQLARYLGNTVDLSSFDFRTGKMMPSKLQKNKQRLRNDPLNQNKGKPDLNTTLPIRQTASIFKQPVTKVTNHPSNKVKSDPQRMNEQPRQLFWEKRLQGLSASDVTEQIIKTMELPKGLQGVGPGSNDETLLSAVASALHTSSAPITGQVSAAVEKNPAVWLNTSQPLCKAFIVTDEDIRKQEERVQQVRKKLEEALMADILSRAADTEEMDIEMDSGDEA
UHRF1 binding – blocks human UHRF1 binding to methylated DNA | Q96T88 | UHRF1 binding to methylated oligo, TR-FRET | inhibition, % at 4.4 µM | 0.75% of 370,000 active; in the data active means inhibition above about 21%;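 further: UHRF1 SRA domain binding a hemimethylated CpG hairpin DNA probe; 0% = median of test compound wells and 100% = reference inhibitor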
B2AR ag – agonists of human beta-2 adrenergic receptor inducing internalization | AID 504454 | P07550 | response, % (test concentration not listed) | Am2.2-beta2AR cells, FAP receptor internalization, flow cytometry | 0.43% of 340,000 active;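 active means response above a set limit, near 3 SD of response in nonfluorescent compounds, cut at about 42% in these data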
* = called active by the depositor; / = not tested or not shown.

SMILES	Arrestin-AP2 inh	Rin1-Abl PPI inh	ABHD5 PLIN5 PPI	MBD2 inh	UHRF1 binding	B2AR ag
CCN(CC(=O)NCc1cccs1)C(=O)Cc1ccc(Cl)c(Cl)c1	-3	-1	-6	2	0	-6
N#Cc1nc(COc2ccc(-c3ccccc3)cc2)oc1NCCCN1CCOCC1	83*	2	18	6	1	12
CC1C/C(=C/c2cccs2)C(=O)/C(=C/c2cccs2)C1 (centres undefined)	-18	3	-5	2	28*	-13
COc1cc(NC(=O)c2ccc3c(=O)n(Cc4ccco4)c(=S)[nH]c3c2)cc(OC)c1OC	6	-1	22*	-2	-1	5
CNC(=O)C1CCN(S(=O)(=O)c2c(C)noc2/C=C/N(C)C)CC1	-17	-1	-13	2	1	-4
CN(C)/C=C1/N=C(c2ccccc2)OC1=O	7	0	6	1	-2	-3
O=C(Nc1ccc(Br)cc1)c1cccc(OC(=S)N2CCOCC2)c1	21	1	-4	3	4	77*
COc1ccc(C(=O)Nn2c(CC(C)C)nc3cc(OC)c(OC)cc3c2=O)c(OC)c1	5	0	0	2	34*	-12
Cc1cccc(N2CCN(c3nc4ccccc4n4cnnc34)CC2)c1C	-3	-3	-1	-7	-1	42*
Cc1ccc(-c2onc3ccc(C(=O)O)cc23)cc1	-23	4	5	-3	-3	4
COC(=O)c1ccccc1NC(=S)NC(NC(=O)c1ccco1)C(Cl)(Cl)Cl (centres undefined)	-1	1	-9	/	/	-7
CN1CCN(c2cccc3c2S(=O)(=O)N[C@H](Cc2ccccc2)CO3)CC1	/	/	-9	-5	1	/
COc1ccc(CN(C)C(=O)C2CCCN(c3nc4ccccc4o3)C2)cc1 (centres undefined)	/	/	/	-3	-5	/
Cc1cc(C)cc(-n2c3nc4ccccc4nc3c3c(=O)n(Cc4ccco4)cnc32)c1	10	-2	60*	1	2	-5
O=C(CSc1nnc(COc2ccccc2)n1-c1ccccc1)Nc1ccc(S(=O)(=O)Nc2nccs2)cc1	/	/	/	4	-1	/
COC1=C[C@H](C(=O)NCc2ccccc2)[C@H](C)[C@@H](c2ccccc2)CC1=O	/	/	/	0	1	/
COc1cc(/C=C(/C#N)c2nc3ccccc3[nH]2)ccc1OCc1ccc(C(=O)O)o1	0	-2	6	2	4	40
CC1=C2NC(N)=[N+](Cc3ccccc3)CC2n2c(=O)n(-c3ccccc3)c(=O)n2C1 (centres undefined)	/	/	/	-1	0	/
CCCC[C@H]1C2CC(OC(=O)Nc3ccccc3)C(C2)[C@H]2CCCCN21 (some centres undefined)	/	/	/	-2	-1	/
O=C(C(=O)N1CCC(CNS(=O)(=O)c2cc(C(F)(F)F)cc(C(F)(F)F)c2)CC1)c1cc2ccccc2o1	/	/	/	-3	8	/
Cc1cccc(N2CCN(C(=O)Cn3nc(C)n4cccc4c3=O)CC2C)c1 (centres undefined)	-6	-4	-5	0	0	-6
CCOC(=O)CC[C@H]1CC[C@]2(CCCN(C(=O)c3ccno3)C2)O1	/	/	/	4	3	/
Cc1c(N=C2C=C(Br)C(=O)C(Br)=C2)c(=O)n(-c2ccccc2)n1C	16	8	-18	18*	56*	1
CCNC(=O)N(CC)C[C@H]1N[C@@](C)(C(=O)OC)[C@H]2C(=O)N(Cc3ccccc3)C(=O)[C@@H]12	-7	1	3	-1	-2	-6
COc1ccc(Cl)cc1C(=O)Nn1c(-c2cccs2)nc2ccccc2c1=O	-12	2	-7	-3	0	68*
SMILES	Arrestin-AP2 inh	Rin1-Abl PPI inh	ABHD5 PLIN5 PPI	MBD2 inh	UHRF1 binding	B2AR ag
Cc1ccc(NC(=O)CN2C(=O)N/C(=C/c3cc(C)n(-c4cccc(C(=O)O)c4)c3C)C2=O)cc1	2	2	9	8	37*	-4
COc1ccc(CNC(=O)C[C@H]2C[C@H](C(=O)N3CCCCC3)[C@@]3(CCc4ccccc4)c4[nH]c5cc(-c6ccco6)ccc5c4CCN3C2=O)cc1OC	-2	2	45*	/	/	0
COc1ccc(C2=Nc3ccccc3N(C(=O)c3cccnc3)C2C(=O)NC2CCCC2)cc1 (centres undefined)	/	/	6	12	23*	/
CC(NC1CCCC1)c1ccccc1 (centres undefined)	-17	-3	-1	-3	-2	-1
COC(=O)[C@]1(CNC(C)=O)CC(=O)N(C)[C@@H]1c1ccccc1	/	/	/	0	1	/
Cc1cc(S(=O)(=O)N2CCCOC2CNC(=O)C(=O)NCc2ccco2)ccc1F (centres undefined)	19	2	4	-4	56*	6
